# Screening data from PubChem.
# FN deposition inh: fibronectin deposition inhibition; AH1F fibroblasts, Alexa488-fibronectin deposition fluorescence, overnight; inhibition, % at 12.6 µM; 0.086% of 350,000 active; AID 743247;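 active means mean inhibition across replicates of 30% or more, regardless of how many single replicates reach that level; inconclusive means mean under 30% yet at least half of replicates reach 30%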;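 further: positive control wells lacked labelled fibronectin entirely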
#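 Material: AH1F fibroblast monolayer depositing Alexa488-labelled fibronectin into matrix / Amount: 10000 AH1F cells per well / Signal: fluorescence 485/525 nm / Medium: DMEM, 2% serum / Compound: single dose, pinned / Incubation: 1 h cell adhesion before compound, then overnight fibronectin incubation / Reagent: Alexa488-FN, 24 nM final / Read-out: inhibition of fibronectin deposition signal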
# Xi reactivation: reactivates the inactive X chromosome in mouse fibroblasts; 0.055% of 360,000 active; XiGFP mouse fibroblasts, % GFP-positive cells imaging, 3 d; cells co-treated with 5-aza-dC sensitizer; scaled so ellipticine positive control = 100%; activation, % at 7.58 µM;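 active means mean normalized replicate activation at least 10% and every replicate at or above 10%; inconclusive means only one of the two criteria met; inactive means mean below 10% and not all replicates reach 10%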;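 further: 0% = median of on-plate neutral control wells and 100% = ellipticine 6 µM median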
#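 assay system = SV40-immortalized XiGFP fibroblast cells, line 68-5-11 | buffer or medium = DMEM plus 5-aza-dC sensitizer | doses = single-point pinned compound dosing | times = 3-day compound exposure, then 15 min fixation at room temperature | benchmarks = positive control ellipticine, 6 µM final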
# SIRT5 inh: inhibitors of human sirtuin-5 desuccinylase | Q9NXA8 | Purified SirT5, succinyl-peptide AMC, trypsin-coupled fluorescence | inhibition, % at 15 µM | 1.1% of 330,000 active | AID 652115; in the data active means inhibition above about 15%; inconclusive means no clear call, values can overlap the other calls
# Target sequence (Q9NXA8 whole entry, looked up): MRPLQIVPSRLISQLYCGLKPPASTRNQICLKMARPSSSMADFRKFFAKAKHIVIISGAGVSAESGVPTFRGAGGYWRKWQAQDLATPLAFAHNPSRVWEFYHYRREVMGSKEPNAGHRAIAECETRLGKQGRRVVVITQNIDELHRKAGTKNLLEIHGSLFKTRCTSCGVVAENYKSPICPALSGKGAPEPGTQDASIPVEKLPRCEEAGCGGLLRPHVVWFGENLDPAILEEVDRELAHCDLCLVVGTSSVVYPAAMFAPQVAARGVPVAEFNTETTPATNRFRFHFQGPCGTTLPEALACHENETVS
# ARNT TACC3 PPI: ARNT/TACC3 interaction disruption; Q9Y6A5; AlphaScreen His-ARNT PAS-B/GST-TACC3 binding, luminescence; TACC3 fragment carries E629A point mutation; inhibition, % at 9.99 µM; 0.66% of 390,000 active; AID 623870;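 active means mean inhibition of replicates at least 50% and at least half of replicates each reaching 50%; inconclusive means half or more replicates reach 50% but mean below 50%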;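 further: 0% = complete ARNT plus TACC3 wells and 100% = ARNT alone without TACC3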
# FGF22 binding: binders of recombinant human FGF22 by thermal shift; AID 651658; activity (Tm shift, normalised), % at 9.99 µM; 1.5% of 340,000 active; SYPRO orange fluorescence; percent of sucrose octasulfate shift, DMSO zero;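 active means mean Tm shift, scaled 0 neutral to 100 positive control, at about 1.3% or above, every replicate too, limit read from the data; inconclusive means no clear call, values can overlap the other calls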
# Target sequence (Q9HCT0 whole entry, looked up): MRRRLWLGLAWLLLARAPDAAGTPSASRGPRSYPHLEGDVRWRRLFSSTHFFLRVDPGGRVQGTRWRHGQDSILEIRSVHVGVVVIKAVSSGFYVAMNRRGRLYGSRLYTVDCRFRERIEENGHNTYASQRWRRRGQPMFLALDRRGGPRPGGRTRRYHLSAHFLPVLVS
# DENV2 CPE rescue: protects cells from dengue virus 2 cytopathic effect; DENV2-infected cells, cytopathic effect rescue, plate reader; CPE inhibition, % at 9.99 µM; 1.7% of 350,000 active; AID 651640; in the data active means CPE inhibition above about 20%, passing the limit was not always enough; inconclusive means no clear call, values can overlap the other calls; tested in BHK-21 cells;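 further: 0% = median of neutral control wells and 100% = median of positive control wells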
# * = called active by the depositor; ? = inconclusive; nt = no result shown. Shown are actives, neighbours in structure and some others; about 3.8% of the full set was active somewhere.
SMILES,FN deposition inh,Xi reactivation,SIRT5 inh,ARNT TACC3 PPI,FGF22 binding,DENV2 CPE rescue
O=C(CNc1ccc2ccccc2c1)N/N=C/c1ccc(OC(=O)/C=C/c2ccco2)cc1,-19,0,-1,-1,44*,nt
Cc1cccc(NC(=O)C(C)Sc2nc3ccccc3c(=O)n2CCCN2CCOCC2)c1 (stereo not given),11,0,-1,nt,0,-2
CS(=O)(=O)N(CC(=O)N1CCN(Cc2ccccc2)CC1)c1cccc(F)c1,-7,0,19*,2,0,-6
CCN1C(=O)[C@H]2[C@@H](c3ccc(-c4ccc(OC)cc4)cc3)N3CCC[C@@]3(C(=O)OC)[C@H]2C1=O,6,0,nt,-11,-1,1
CCCc1cc(=O)n2[nH]c(C(F)(F)F)nc2n1,12,0,0,-2,43*,6
COc1ccc2c3c(n(C)c2c1)[C@@H](CO)N(C(=O)CC1CC1)CC31CN(Cc2ccncc2)C1,0,0,-1,nt,nt,-7
CN(C)C(=O)c1cccc(-c2ccc([C@H]3[C@H](CO)N4CCCCN(S(C)(=O)=O)C[C@@H]34)cc2)c1,nt,0,-1,-8,1,13
CC(=O)N1[C@@H]2CN(C(=O)c3ccc(F)cc3)c3ccccc3[C@@H]2[C@@H]1CO,-5,0,nt,-2,nt,nt
CN(C)c1ccc(-c2nn3c(-c4ccccc4Cl)nnc3s2)cc1,nt,nt,nt,0,nt,nt
CO[C@H]1CN(C)C(=O)c2cc(NC(=O)c3ccc4c(c3)OCO4)ccc2OC[C@H](C)N(CCC(F)(F)F)C[C@@H]1C,8,1,2,nt,0,23*
O=C(NC1CCCCC1)[C@H]1[C@H](CO)[C@H]2Cn3c(cccc3=O)[C@H]2N1CC1CCOCC1,nt,0,-2,-6,0,-10
O=S(=O)(O)c1cc(O)c2c(O)c(N=Nc3cc(Cl)ccc3O)c(S(=O)(=O)O)cc2c1,nt,nt,nt,69*,nt,nt
Cc1ccc2c(c1)CO[C@]21O[C@H](CCO)C[C@H](O)[C@H]1O,nt,0,-4,nt,0,44*
COc1ccc(N=C2NC(=O)/C(=C\C=C\c3ccccc3)S2)cc1,13,0,-1,-3,44*,-1
C=CCNC(=O)CN1CCC(c2nc3cc(C)c(C)cc3[nH]2)CC1,3,0,18*,12,0,-1
CCOC(=O)N1CCN(C(=O)CCCn2c(=O)[nH]c3ccccc3c2=O)CC1,2,nt,nt,-6,nt,nt
Cc1noc(C)c1S(=O)(=O)N(C)C[C@@H]1OCCCC[C@@H](C)Oc2ccc(NC(=O)Cc3ccccc3)cc2C(=O)N([C@@H](C)CO)C[C@@H]1C,nt,0,3,nt,0,52*
C[C@@H]1CCCCO[C@H](CN(C)CC2CC2)[C@H](C)CN([C@H](C)CO)C(=O)c2cc(NC(=O)C3CCCCC3)ccc2O1,nt,0,2,2,0,-3
COc1cccc(NC(=O)N2CC(=O)N3[C@H](C2)[C@@H](c2ccc(C#CC4CCCC4)cc2)[C@@H]3CO)c1,-9,0,16*,nt,nt,38*
CCC(=O)Nc1ccc2c(c1)OC[C@@H](C)N(CC1CCCCC1)C[C@@H](C)[C@H](OC)CN(C)C2=O,-6,-1,nt,nt,nt,nt
CN(Cc1ccccc1)C(=O)CCN1C(=O)c2cccc([N+](=O)[O-])c2C1=O,-6,1,nt,nt,43*,-1
COC(=O)[C@H](Cc1c[nH]c2ccccc12)NC(=O)NCc1ccc(OC)c(OC)c1,0,0,30*,-1,0,-6
COc1cc(OC)cc(-c2c(-c3cccs3)c3cc(-c4ccn[nH]4)ccc3n2C)c1,-10,0,3,5,0,33*
CCCC#Cc1ccc2c(c1)O[C@H](CN(C)C(=O)COC)[C@@H](C)CN([C@H](C)CO)S2(=O)=O,3,-1,-5,0,0,23*
CC(C)NC(=O)N1C[C@H]2[C@@H](c3ccccc31)[C@@H](CO)N2C(=O)c1ccccn1,nt,0,1,4,nt,115*
SMILES,FN deposition inh,Xi reactivation,SIRT5 inh,ARNT TACC3 PPI,FGF22 binding,DENV2 CPE rescue
Cc1ccc(S(=O)(=O)N(C)C[C@H]2Oc3ccc(NC(=O)Cc4ccccc4)cc3C(=O)N([C@H](C)CO)C[C@@H]2C)cc1,nt,0,-1,-4,0,66*
CCCNC(=O)c1ccc(C2SCC(=O)N2Cc2ccccc2)cc1 (stereo not given),-4,0,0,-10,44*,-8
Cc1ccc(S(=O)(=O)Nc2ccc3c(c2)CC(=O)N([C@H](C)CO)C[C@H](C)[C@H](CN(C)C(=O)Nc2cccc4ccccc24)O3)cc1,nt,0,6,8,-1,6
CO[C@H]1CN(C)C(=O)c2cc(NC(=O)Nc3ccccc3F)ccc2OC[C@H](C)N(CC2CC2)C[C@H]1C,-11,0,3,-9,0,-13
CNCCC=C1c2ccccc2C=Cc2ccccc21,-2,0,-1,2,0,2
O=C(N[C@H]1CC[C@H](CCNS(=O)(=O)c2ccc(Cl)cc2)O[C@H]1CO)c1cccc(F)c1,nt,0,5,-16,1,55*
COc1ccc(NC(=O)[C@@H]2CC=C[C@@H]3CCN(Cc4ccc(Cl)c(Cl)c4)C(=O)[C@@H]32)cc1,nt,0,1,nt,0,-5
O=C(Nc1ccc(F)cc1)C1CC(=O)n2ncnc2N1 (stereo not given),1,0,0,-7,43*,3
C[C@H](CO)N1C[C@H](C)[C@@H](CN(C)CC2CC2)OCCCC[C@H](C)Oc2ccc(NC(=O)Nc3ccc(F)cc3)cc2C1=O,3,0,2,27,-1,1
O=C(Nc1cccc(NC(=O)c2ccco2)c1)c1cccc(Br)c1,8,0,nt,2,43*,?
CO[C@@H]1CN(C)C(=O)c2ccc(NC(=O)NC(C)C)cc2OC[C@H](C)N(Cc2cncnc2)C[C@@H]1C,-3,0,nt,nt,nt,nt
CC(=O)c1ccc(C(=O)N2CCCC(CNC(=O)c3ccccc3Cl)C2)cc1 (stereo not given),-5,0,-1,3,0,10
COCC(=O)Nc1ccc2c(c1)[C@@H]1C[C@@H](CC(=O)NCCc3ccccc3)O[C@H](CO)[C@@H]1O2,-5,0,0,4,0,-3
COc1ccc(C(=O)Nc2ccc(N3CCN(C(=O)c4cccs4)CC3)cc2)cc1Br,-2,0,-3,-6,0,?
